# How the values were obtained:
# [1] = system: Kunming mice; assay: In vivo safety evaluation; conditions: 40 mg/kg intragastrically, 7 d continuous
# How it was run: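 Male Kunming mice (18–22 g), nine in 3 groups, received PBS, 5-FU or test compound intragastrically at 40 mg/kg for 7 consecutive days. Duodenum, jejunum, ileum and colon (plus major organs) were fixed in 10% formalin, then embedded, dewaxed, stained and examined microscopically.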
# [2] = In vivo pharmacokinetics; design: species or system Sprague-Dawley rats; conditions: 8 mg/kg
# How it was run: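 Male Sprague-Dawley rats (200–220 g), 5 per group. Oral dosing was 20 mg/kg 5-FU equivalent; one group received 5-FU iv at 8 mg/kg for absolute bioavailability. Plasma was collected at set times. Samples were precipitated with methanol plus internal standard, dried under nitrogen at 37 °C and reconstituted in methanol:water 15:85. Prodrug and 5-FU were measured together by UPLC-MS/MS (C18, water/acetonitrile gradient, MRM).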
# [3] = system: Caco-2 cells; assay: In vitro cytotoxicity; assay type: cell-based; conditions: for IC50: Homo sapiens, Caco-2, 48 h, read-out: IC50 Caco-2; for IC50 in Caco-2 cells, fold greater than 5-FU: MTT, 48 h
# How it was run: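 Caco-2 cells seeded at 5 × 10^3 per well and grown 24 h. Cells were exposed to a concentration gradient of test compound for 48 h. Medium was replaced with 20% MTT medium for 4 h at 37 °C, then formazan was dissolved in DMSO for 15 min. Absorbance was read at 490 nm and IC50 calculated.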
# [4] = Enzymatic stability in rat intestinal homogenates; assay type: in vitro ADME; conditions: Sprague-Dawley, intestinal homogenate
# How it was run: (§1)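 Matrices from Sprague-Dawley rats: plasma from orbital blood stored at −80 °C, and liver or intestine washed in saline, homogenised on ice at 1:3 tissue:saline, with cold-centrifuged supernatant used. Test compound at 80 µg/ml, shaken at 37 °C, sampled 0–48 h. Samples were quenched with methanol (1:3), vortexed 2 min and centrifuged 13 000 rpm for 10 min. Supernatant was analysed by HPLC.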
# [5] = system: Caco-2 cells; assay: Caco-2 cell uptake study; assay type: cell-based; conditions: for Uptake in untreated cells (without butyric acid induction): cells without induction vs butyric acid-treated; for Caco-2 uptake, fold higher than 5-FU: drug concentration 1 mM, uptake time 10 min, butyric acid-induced cells
# How it was run: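 Caco-2 cells seeded in 24-well plates at 1 × 10^4 per well and grown 15 d. Medium was switched to butyric acid-containing medium on day 7 to induce MCT1. Uptake ran at 37 °C at set times and concentrations, with or without inhibitor at 2.5 mM. Cells were washed three times with cold PBS, collected in water and sonicated. Drug was measured by UPLC-MS/MS and normalised to BCA protein.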
# [6] = Enzymatic stability in rat plasma; assay type: in vitro ADME; conditions: Sprague-Dawley
# How it was run: as §1
# [7] = In situ single-pass intestinal perfusion study; assay type: in vivo, Sprague-Dawley (SD) rats; conditions: for absorption rate constant (Ka), fold higher than 5-FU / apparent permeability coefficient (Papp), fold higher than 5-FU: colon, 0.5 mM, rat
# How it was run: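 Sprague-Dawley rats (220–240 g) were anaesthetised with 20% urethane, and ileum and colon segments were cannulated. Segments were pre-perfused with blank MES buffer for 20 min, then with test compound at 0.5 mM in MES buffer. Inlet and outlet perfusate were collected and weighed at set times. Samples were methanol-precipitated (1:3) and analysed by HPLC. Ka and Papp were derived from concentrations, volumes, segment radius and length, and flow rate.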
# [8] = Enzymatic stability in rat hepatic homogenates; assay type: in vitro ADME; conditions: Sprague-Dawley, liver homogenate
# How it was run: as §1
# [9] = Chemical stability in different pH hydrochloride and phosphate buffers at 37 °C; assay type: physicochemical; conditions: for half-life at 80 µg/ml: hydrochloride or phosphate buffer (PBS); for T1/2: pH 6.8, 37 °C, 80 µg/ml
# How it was run: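 Test compound at 80 µg/ml in pH 1.2, 6.8 or 7.4 solution, shaken at 37 °C. Samples were taken at 0, 0.083, 0.25, 0.5, 1, 2, 4, 8, 12, 24 and 48 h. Each sample was centrifuged at 13 000 rpm for 10 min and quantified by HPLC.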
# [10] = system: Caco-2 monolayer; assay: Caco-2 cell permeability; assay type: in vitro ADME; conditions: AP → BL transport
# How it was run: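 Caco-2 cells seeded on Transwell inserts at 1 × 10^4 per well. After the first week, medium contained butyric acid up to 21 d, and monolayers with TEER above 300 Ω cm2 were used. Monolayers were washed with 37 °C HBSS and equilibrated for 30 min. Drug was added apically with HBSS basolaterally. BL was sampled with replacement at 5–120 min, with or without inhibitor (2.5 mM). Samples were analysed by UPLC-MS/MS and Papp calculated.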
# [11] = male, Sprague-Dawley, rat, plasma, iv
Structure (SMILES),"Intestinal histology (duodenum, jejunum, ileum, colon; H&E) [1]","Systemic histology (heart, liver, spleen, lung, kidney; H&E) [1]","Fabs ([2]; i.v., rat (reference)) [%]","Cmax [2, 11] [ng/mL]","Tmax [2, 11] [min]","half-life [2, 11] [h]",IC50 [3] [µM],half-life at 80 µg/ml [4] [h],Uptake in untreated cells (without butyric acid induction) [5],"Caco-2 uptake, fold higher than 5-FU [5] [fold]",half-life at 80 µg/ml [6] [h],"absorption rate constant (Ka), fold higher than 5-FU [7] [fold]","apparent permeability coefficient (Papp), fold higher than 5-FU [7] [fold]",Ka and Papp values on co-incubating with quercetin (MCT1 inhibitor) ([7]; in situ perfusion with quercetin),half-life at 80 µg/ml [8] [h],half-life at 80 µg/ml ([9]; pH 1.2) [h],half-life at 80 µg/ml ([9]; pH 7.4) [h],T1/2 [9],"IC50 in Caco-2 cells, fold greater than 5-FU [3] [fold]","membrane permeability AP → BL, fold greater than 5-FU [10] [fold]"
"O=c1[nH]cc(F)c(=O)[nH]1 [5-FU, 5-Fluorouracil]","inflammatory cell infiltration occurred in the duodenum, jejunum and ileum tissues","the liver cells were wrinkled, the nuclei were pyknotic",100,11200,4.8,0.29 ± 0.06,77.8 ± 1.11,,,,,,,,,,,,,
"O=C(O)CCCCC(=O)OCn1cc(F)c(=O)[nH]c1=O [HDA-5-FU, Hexanedioic acid mono-(5-fluoro-2,4-dioxo-3,4-dihydro-2H-pyrimidin-1-ylmethyl) ester]",,,,,,,500.8 ± 1.32,3.4 ± 0.2,significantly decreased,2.2,19.7 ± 5.1,1.1,1.1,significantly decreased,9.7 ± 3,38.3 ± 0.1,143 ± 36.8,No hydrolysis,6.4,8.5
"O=C(O)CCCCCCC(=O)OCn1cc(F)c(=O)[nH]c1=O [OA-5-FU, octanedioic acid mono-(5-fluoro-2,4-dioxo-3,4-dihydro-2H-pyrimidin-1-ylmethyl) ester]",No significant toxicity,,,,,,317.7 ± 1.1,1.2 ± 0.1,significantly decreased,5.5,15.3 ± 1.1,3.8,3.3,,< 0.25,36.8 ± 2.3,152 ± 13.1,No hydrolysis,4.1,13.1
